Source: PubChem BioAssay
UCH37 DUB inh: inhibitors of human deubiquitinating enzyme UCH37. Q9Y5K5. purified proteasome/UCH37, Ub-AMC cleavage fluorescence. inhibition, % (no concentration beside the values). actives 0.33% (n = 330,000);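 active means mean inhibition over replicate wells above about 20%, limit read from the data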;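 further: 0% = compound-free wells with enzyme and 100% = wells lacking proteasome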
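Schedule: 30 min plus 25 min, room temperature / Material: human UCH37 within purified proteasomes / Technique: AMC fluorescence intensity at 355/460 nm / Buffer or medium: pH 7.4 Tris-HCl (50 mM) with ovalbumin, ATP-MgCl2, DTT / Controls: wells without proteasome as full block, compound-free enzyme plus substrate as uninhibited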
FGF22 binding: shifts melting point of recombinant human FGF22 | actives 1.5% (n = 340,000) | activity (Tm shift, normalised), % at 9.99 µM | recombinant FGF22 thermal shift, SYPRO orange fluorescence; percent of sucrose octasulfate shift, DMSO zero | Q9HCT0;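 active means mean Tm shift, scaled 0 neutral to 100 positive control, at about 1.3% or above, every replicate too, limit read from the data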
Target sequence (Q9HCT0 whole entry, looked up): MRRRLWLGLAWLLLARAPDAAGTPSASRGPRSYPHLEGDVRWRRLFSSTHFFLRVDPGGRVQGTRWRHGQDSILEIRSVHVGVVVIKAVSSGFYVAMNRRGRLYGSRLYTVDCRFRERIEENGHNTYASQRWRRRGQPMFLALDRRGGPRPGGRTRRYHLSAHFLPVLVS
NSD2 inh: inhibitors of human histone methyltransferase NSD2 | inhibition, % at 12.5 µM | NSD2 peptide methylation, AlphaScreen, 120 min | O96028 | actives 0.54% (n = 310,000); in the data active means inhibition above about 50%
SIRT5 block: sirtuin-5 (human) deacylase inhibition. Q9NXA8. Purified SirT5, succinyl-peptide AMC, trypsin-coupled fluorescence. inhibition, % at 15 µM. actives 1.1% (n = 330,000). AID 652115; in the data active means inhibition above about 15%
CASP6 VEID inh: caspase-6 (human) enzyme inhibition; P55212; purified caspase-6, Z-VEID-R110 cleavage fluorescence; inhibition, % at 12.5 µM; actives 0.53% (n = 350,000); AID 686996;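 active means mean inhibition across replicates at least about 35%, with every replicate also reaching that limit, limit read from the data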;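 further: 0% = median of neutral control wells and 100% = no fluorescence left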
Target sequence (P55212 24-179 limits assumed): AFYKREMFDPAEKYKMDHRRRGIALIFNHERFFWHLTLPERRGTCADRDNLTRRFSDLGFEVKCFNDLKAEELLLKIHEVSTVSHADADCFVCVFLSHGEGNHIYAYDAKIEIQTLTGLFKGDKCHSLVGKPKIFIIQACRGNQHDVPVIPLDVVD
Target sequence (P55212 194-293 limits assumed): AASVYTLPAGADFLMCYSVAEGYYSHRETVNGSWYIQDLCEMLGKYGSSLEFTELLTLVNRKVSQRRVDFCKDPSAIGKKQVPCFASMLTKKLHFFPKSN
Starred values were filed as active, the others as inactive; . = no result given; ! = not active in a repeat. An excerpt weighted towards active compounds, which were near 2.6% of everything screened.

SMILES | UCH37 DUB inh | FGF22 binding | NSD2 inh | SIRT5 block | CASP6 VEID inh
Cc1ccsc1/C=N/NC(=O)c1ccncc1 | . | 43* | -4 | 4 | -3
CCNC(=O)C[C@@H]1C=C[C@H](NC(=O)C2CC2)[C@H](CO)O1 | . | 0 | . | 1 | 1
COc1ccc(S(=O)(=O)Nc2ccc3c(c2)CC(=O)N([C@@H](C)CO)C[C@H](C)[C@@H](CN(C)CC2CCCCC2)O3)cc1 | . | 0 | . | 16* | 1
CCOC(=O)C1(Cc2ccccc2)CCN(Cc2csc(C(C)=O)c2)CC1 | 3 | 44* | 1 | -6 | .
O=C1CC(=Nc2ccc([N+](=O)[O-])cc2)NN1c1c(Cl)cc(Cl)cc1Cl | . | 0 | 9 | 17* | 23
CC(C)CC#Cc1ccc2c(c1)O[C@H](CN(C)S(=O)(=O)c1cccc(F)c1)[C@H](C)CN([C@@H](C)CO)S2(=O)=O | . | 0 | . | 17* | -2
C[C@@H]1CN([C@@H](C)CO)C(=O)Cc2cc(NC(=O)CCC(F)(F)F)ccc2O[C@H]1CN(C)Cc1ccc(C(=O)Nc2ccccc2N)cc1 | . | 0 | . | 2 | -4
C[C@@H]1CCCCO[C@H](CN(C)Cc2ccc(Cl)c(Cl)c2)[C@H](C)CN([C@@H](C)CO)C(=O)c2cc(NS(=O)(=O)c3ccccc3)ccc2O1 | . | 1 | . | 16* | -2
COc1ccc(C(=O)NCCN2CCOCC2)c(OC)c1OC | 0 | 0 | -4 | -4 | 4
Cc1ccc(-c2ccc3nnc(SCC(N)=O)n3n2)cc1 | -32 | 43* | 1 | 0 | 0
CC1=NN(c2ccccc2)C(=O)C1/C=C1\NC(=S)NC1=O (stereo not given) | 2 | 0 | 102* | 15* | .
Oc1ccc(N=Nc2c(O)ccc3ccccc23)cc1 | 11 | . | . | 2 | 3
O=C(CSc1ncn[nH]1)NN(c1ccccc1)c1ccccc1 | 4 | 44* | -3 | -1 | -3
CCCN1CCN(C(=O)Cn2nc(CC)n3c(cc4sccc43)c2=O)CC1 | -1 | 44* | . | . | -2
COc1ccc(NC(=O)Nc2ccc3c(c2)C(=O)N([C@H](C)CO)C[C@@H](C)[C@H](CN(C)C(=O)c2ccccc2)OCCCC[C@@H](C)O3)cc1 | . | -2 | . | 5 | 1
O=C(C1CCOCC1)N1CC2(C1)[C@H](c1ccccc1)[C@H](CO)N2C(=O)CC1CC1 | . | 0 | . | -5 | -4
CCOC(=O)C1(Cc2cccc(OC)c2)CCN(Cc2ccccc2OC)CC1 | -1 | 43* | 0 | -3 | -1
CCCCN1C(=O)C(CC(=O)NC2CCCC2)CC(C(=O)N(CC)CC)=C1C (stereo not given) | . | 0 | . | -7 | 15
COCCCN=C1NN=C(c2cc(C)n(-c3ccccc3)c2C)CS1 | 0 | 0 | . | 1 | -5
Fc1ccc(C=NNC(=S)Nc2cccnc2)cc1 | 4 | . | . | . | .
FC(F)c1nnc2c(Cl)cc(C(F)(F)F)cn12 | 1 | 44* | -2 | -4 | -2
COc1cc(/C=C/C(=O)O)cc(S(=O)(=O)NCCCC(=O)O)c1OC | 2 | 43* | -3 | -4 | 4
Cc1ccc(S(=O)(=O)Nc2ccc3c(c2)C(=O)N([C@H](C)CO)C[C@H](C)[C@@H](CN(C)C(=O)c2ccccc2)OCCCC[C@H](C)O3)cc1 | . | . | . | 2 | 1
CCOC(=O)c1sc(N2C(=O)C(O)=C(C(=O)c3ccco3)C2c2ccco2)nc1C (stereo not given) | 4 | 0 | 8 | 5 | 39*
O=C(CN1CCc2ccccc2C1)NC1CCCC1 | 2 | 43* | -2 | 0 | 0
SMILES | UCH37 DUB inh | FGF22 binding | NSD2 inh | SIRT5 block | CASP6 VEID inh
CCCNC(=O)[C@@H]1[C@@H](CO)[C@@H]2Cn3c(ccc(-c4ccccc4F)c3=O)[C@@H]2N1C(C)=O | . | . | . | -6 | 1
COc1ccc(C(=O)Nc2c(F)c(F)c(F)c(F)c2F)cc1OC | . | 0 | . | 0 | 3
CCC(=O)Nc1ccc(C(=O)NN=Cc2c(C)[nH]c3ccccc23)cc1 | 3 | . | . | . | .
C[C@@H]1CN([C@@H](C)CO)C(=O)c2cc(NS(=O)(=O)c3cn(C)cn3)ccc2O[C@H]1CN(C)Cc1ccccc1 | . | 0 | . | -5 | 0
C[n+]1cccc2ccc3c(c21)OC(N)=C(C#N)C3c1ccccc1 (stereo not given) | . | 0 | 6 | -2 | 38*
CC(=O)N(C)C[C@@H]1Oc2ncc(C#Cc3ccccc3)cc2C(=O)N([C@H](C)CO)C[C@@H]1C | . | 0 | . | 1 | 0
C/C=C/c1ccc([C@H]2[C@@H](CO)N3C(=O)CN(Cc4ccccc4)C[C@@H]23)cc1 | . | . | . | -5 | 5
CCCNC(=O)N1C[C@H](O)COC[C@@H]2O[C@H](CC(=O)OC)CC[C@H]21 | . | 0 | . | -4 | 1
Cc1cccc(/C(N)=N/OC(=O)COc2ccc(Cl)cc2)c1 | -1 | 0 | 0 | 35* | 0
COc1ccc(CN(C)C[C@H]2Oc3ccc(NC(=O)C4CCCCC4)cc3C(=O)N([C@H](C)CO)C[C@@H]2C)cc1 | . | . | . | 4 | 2
CC1CCC2(CC1)NC(=O)N(CC(=O)Nc1sc3c(c1C(N)=O)CCC3)C2=O (stereo not given) | -2 | 0 | 2 | 7 | 42*
C[C@H]1CN([C@@H](C)CO)C(=O)c2cccc(NS(=O)(=O)c3ccccc3)c2O[C@@H]1CN(C)CC1CC1 | . | 0 | . | 0 | 4
O=C(N/N=C/c1ccc(Br)s1)c1ccncc1 | . | 0 | -3 | -4 | -4
COc1ccc(S(=O)(=O)N(C)C[C@@H]2OCCCC[C@H](C)Oc3ccc(NS(=O)(=O)c4cn(C)cn4)cc3C(=O)N([C@@H](C)CO)C[C@@H]2C)cc1 | . | 0 | . | 7 | 2
Cc1noc(C)c1NC(=O)Nc1ccc2c(c1)C(=O)N([C@@H](C)CO)C[C@@H](C)[C@@H](CN(C)C(=O)c1ccccc1)OCCCC[C@@H](C)O2 | . | 0 | . | -3 | 1
C[C@H](CO)N1C[C@H](C)[C@H](CN(C)C(=O)NC2CCCC2)Oc2ncc(C#CCN(C)C)cc2C1=O | . | 0 | . | 0 | -1
COc1cc(OC)cc(C(=O)NCC(=O)OCC(=O)c2ccc3c(c2)-c2ccccc2C3)c1 | 2 | 45* | 0 | -3 | -5
